Experimental data taken from ChEMBL document CHEMBL1128174, “Enhanced D1 affinity in a series of piperazine ring substituted 1-piperazino-3-arylindans with potential atypical antipsychotic activity” (J Med Chem, 1995).
pIC50: −log10 of the molar value. “And” between values parts separate entries of the source, which are not always exact repeats. Equal values may be shown once.

What was measured:
Mus musculus = species on record: Mus musculus; test: Antagonism of methyl phenidate-induced gnawing behavior in mice; assay type: functional
Outline: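 Test compound given ip (or sc) 2 h before methyl phenidate (60 mg/kg); mice housed in pairs on corrugated cardboard in gnawing cages, 5–9 pairs per dose.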

Rattus norvegicus [1] = species on record: Rattus norvegicus; test: Cataleptogenic effect in rats; assay type: functional
Outline: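 Rats scored on a vertical wire grid hourly 1–6 h after dosing; catalepsy counted when immobility lasted at least 15 s.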

D(1A) dopamine receptor = D(1A) dopamine receptor (Rattus norvegicus, UniProt P18901); test: Binding affinity for dopamine receptor D1, activity is expressed as IC50 values.
Sequence of D(1A) dopamine receptor (P18901 whole entry): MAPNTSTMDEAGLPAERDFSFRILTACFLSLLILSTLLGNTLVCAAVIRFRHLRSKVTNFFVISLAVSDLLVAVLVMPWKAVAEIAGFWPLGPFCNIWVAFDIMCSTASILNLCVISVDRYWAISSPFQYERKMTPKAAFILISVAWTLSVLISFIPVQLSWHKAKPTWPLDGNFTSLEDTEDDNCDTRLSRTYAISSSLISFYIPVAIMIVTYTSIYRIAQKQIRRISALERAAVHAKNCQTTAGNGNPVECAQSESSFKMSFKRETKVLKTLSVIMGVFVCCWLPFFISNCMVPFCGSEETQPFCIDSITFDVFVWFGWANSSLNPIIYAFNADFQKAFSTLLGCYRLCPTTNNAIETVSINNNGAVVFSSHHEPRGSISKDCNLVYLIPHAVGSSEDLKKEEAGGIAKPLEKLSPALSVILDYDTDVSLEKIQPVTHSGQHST

D(2) dopamine receptor = D(2) dopamine receptor (Rattus norvegicus, UniProt P61169); test: Binding affinity against dopamine receptor D2
Sequence of D(2) dopamine receptor (P61169 whole entry): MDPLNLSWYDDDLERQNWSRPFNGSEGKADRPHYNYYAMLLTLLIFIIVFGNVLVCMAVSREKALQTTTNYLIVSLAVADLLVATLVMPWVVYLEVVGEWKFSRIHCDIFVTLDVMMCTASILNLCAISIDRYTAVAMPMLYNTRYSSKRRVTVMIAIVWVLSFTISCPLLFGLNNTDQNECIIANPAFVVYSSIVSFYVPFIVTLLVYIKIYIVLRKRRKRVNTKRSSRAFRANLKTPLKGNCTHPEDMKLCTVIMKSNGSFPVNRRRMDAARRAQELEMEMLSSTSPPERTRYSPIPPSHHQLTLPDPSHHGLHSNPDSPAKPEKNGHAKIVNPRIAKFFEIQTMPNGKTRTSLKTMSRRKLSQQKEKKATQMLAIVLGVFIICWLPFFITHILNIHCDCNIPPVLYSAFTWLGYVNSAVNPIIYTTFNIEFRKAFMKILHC

Rattus norvegicus [2] = species on record: Rattus norvegicus; test: In vitro inhibition of [3H]NE uptake in rat occipital lobe (plus temporal cortex) homogenates.; assay type: functional
Rattus norvegicus [3] = species on record: Rattus norvegicus; test: In vitro inhibition of [3H]5-HT uptake in rat brain (minus pons, medulla oblongata and cerebellum) homogenates.; assay type: functional
Rattus norvegicus [4] = species on record: Rattus norvegicus; test: In vitro inhibition of [3H]dopamine uptake in rat corpus striatum homogenates.; assay type: functional
[5] = molecular target: 5-hydroxytryptamine receptor 2A (Rattus norvegicus, UniProt P14842); test: Binding affinity for 5-hydroxytryptamine 2A receptor, activity is expressed as IC50 values.
Sequence of 5-hydroxytryptamine receptor 2A (P14842 whole entry): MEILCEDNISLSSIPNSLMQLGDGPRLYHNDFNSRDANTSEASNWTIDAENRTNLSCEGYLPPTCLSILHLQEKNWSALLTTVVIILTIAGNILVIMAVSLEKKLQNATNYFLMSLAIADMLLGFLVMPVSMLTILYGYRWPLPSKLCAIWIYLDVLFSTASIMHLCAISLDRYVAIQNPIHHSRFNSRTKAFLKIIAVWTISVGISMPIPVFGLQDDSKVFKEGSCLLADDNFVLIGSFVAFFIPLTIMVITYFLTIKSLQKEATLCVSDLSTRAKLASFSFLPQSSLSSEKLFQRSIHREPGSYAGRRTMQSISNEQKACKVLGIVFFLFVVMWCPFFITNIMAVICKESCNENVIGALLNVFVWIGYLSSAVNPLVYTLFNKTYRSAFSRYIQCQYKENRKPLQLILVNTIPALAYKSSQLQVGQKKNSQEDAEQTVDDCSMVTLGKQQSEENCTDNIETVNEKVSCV

[6] = Rattus norvegicus, read-out: ED50
[7] = Rattus norvegicus, Corpus striatum

| SMILES | ED50 (Mus musculus; Mus musculus, read-out: ED50) [µmol/kg] | pIC50 (D(1A) dopamine receptor) | pIC50 (D(2) dopamine receptor) | further results |
| --- | --- | --- | --- | --- |
| CN1CCN(C2CC(c3ccc(F)cc3)c3c(Cl)cccc32)CC1(C)C (stereo not given) | > 36 |  |  |  |
| Cc1ccc2c(c1)C(N1CCN(C)C(C)(C)C1)CC2c1ccc(F)cc1 (stereo not given) | 1.4 |  |  | ED50 (Rattus norvegicus [1]; [6]): 33 µmol/kg |
| CN1CCN(C2CC(c3cccc(F)c3)c3ccc(Cl)cc32)CC1(C)C (stereo not given) | > 33 |  |  | ED50 (Rattus norvegicus [1]; [6]): > 33 µmol/kg |
| COc1ccc2c(c1)C(N1CCN(CCO)CC1)CC2c1ccc(F)cc1 (stereo not given) |  | 6.68 | 7.07 |  |
| CC1(C)CN(C2CC(c3ccsc3)c3ccc(Cl)cc32)CCN1 (stereo in doubt; 54) |  |  |  | ED50 (Rattus norvegicus [1]): >35 µM/kg; ED50 (Mus musculus): 6.5 µM/kg |
| CC(C)c1ccc2c(c1)C(N1CCN(CCO)CC1)CC2c1ccc(F)cc1 (stereo not given) |  | 7.18 | 7.85 |  |
| OCCN1CCN(C2CC(c3ccc(F)cc3)c3ccc(Cl)cc32)CC12CCCC2 (single isomer, unassigned; (+)) |  | 7.29 |  | pIC50 (Rattus norvegicus [2]; Rattus norvegicus): 6.36; pIC50 (Rattus norvegicus [3]; Rattus norvegicus): 5.62; pIC50 (Rattus norvegicus [4]; [7]): 6.92 |
| OCCN1CCN(C2CC(c3ccccc3)c3ccccc32)CC1 (stereo not given) |  | 6.14 | 5.55 |  |
| CC1(C)CN(C2CC(c3ccc(F)cc3)c3ccc(Cl)cc32)CCN1 (single isomer, unassigned; (+)) |  | 5.96 | 4.92 | pIC50 (Rattus norvegicus [2]): 6.54; pIC50 (Rattus norvegicus [3]): < 7.00; pIC50 [5]: 5.44; pIC50 (Rattus norvegicus [4]): 7.54 |
| CS(=O)(=O)c1ccc2c(c1)C(N1CCN(CCO)CC1)CC2c1ccc(F)cc1 (stereo not given) |  | 6.16 | 7.38 |  |
| CC(C)N1CCN(C2CC(c3ccc(F)cc3)c3ccc(Cl)cc32)CC1(C)C (single isomer, unassigned; (-)) |  | 9.18 |  | pIC50 (Rattus norvegicus [2]): 5.25; ED50 (Rattus norvegicus [1]): 7.1 µM/kg; pIC50 (Rattus norvegicus [3]; Rattus norvegicus): 5.46; pIC50 (Rattus norvegicus [4]): 5.89; ED50 (Mus musculus): 0.76 µM/kg |
| CN1CCN(C2CC(c3ccc(F)cc3)c3ccc(Cl)cc32)CC12CCCC2 (single isomer, unassigned; (+)) |  | 8.18 |  | pIC50 (Rattus norvegicus [2]; Rattus norvegicus): 6.16; pIC50 (Rattus norvegicus [3]; Rattus norvegicus): 5.74; pIC50 (Rattus norvegicus [4]; [7]): 6.82 |
| CN1CCN(C2CC(c3ccccc3)c3ccc(Cl)cc32)CC1(C)C (stereo in doubt; (+)-38) |  | 7.82 | 6.59 | pIC50 (Rattus norvegicus [2]): 7.59; pIC50 (Rattus norvegicus [3]; Rattus norvegicus): 5.28; pIC50 [5]: 7.17; pIC50 (Rattus norvegicus [4]): 8.12 |
| CN1CCN(C2CC(c3ccc(Cl)cc3)c3ccc(Cl)cc32)CC1(C)C (stereo not given) | > 69 | 7.47 | 7.20 | pIC50 [5]: 7.49 |
| CN1CCN(C2CC(c3ccc(F)cc3)c3ccc(F)cc32)CC1 (stereo not given) |  |  |  | pIC50 (Rattus norvegicus [3]): 6.21 and 5.41 |
| OCCN1CCN(C2CC(c3ccc(F)cc3)c3ccc(Cl)cc32)CC12CCCC2 (stereo in doubt; (-)-35) |  | 9.00 | 8.30 | ED50 (Rattus norvegicus [1]): 2.7 µM/kg; ED50 (Mus musculus): 0.49 µM/kg |
| CSc1ccc2c(c1)C(N1CCN(CCO)CC1)CC2c1ccc(F)cc1 (stereo not given) |  | 7.41 | 7.89 |  |
| CN1CCN(C2CC(c3ccc(F)cc3)c3ccc(Cl)cc32)CC12CCCC2 (stereo in doubt; 34) | 1.7 | 9.07 |  | ED50 (Rattus norvegicus [1]; [6]): 42 µmol/kg |
| Cc1ccc2c(c1)C(N1CCNC(C)(C)C1)CC2c1ccc(F)cc1 (stereo not given) | 33 |  |  | ED50 (Rattus norvegicus [1]; [6]): > 29 µmol/kg |
| CN1CCN(C2CC(c3ccc(F)cc3)c3ccc(C(F)(F)F)cc32)CC1 (stereo not given) |  | 7.77 | 8.09 |  |
| CC1(C)CN(C2CC(c3ccc(F)cc3)c3ccc(C(F)(F)F)cc32)CCN1 (stereo not given) | 2.7 |  |  | ED50 (Rattus norvegicus [1]; [6]): > 51 µmol/kg; pIC50 [5]: 8.12 |
| CN1CCN(C2CC(c3ccc(F)cc3)c3ccc(Cl)cc32)CC1(C)C (stereo in doubt; (+)-28) |  | 6.21 |  | pIC50 (Rattus norvegicus [2]): 7.17; pIC50 (Rattus norvegicus [3]): < 6.00; pIC50 (Rattus norvegicus [4]): 7.80 |
| CN1CCN(C2CC(c3ccc(F)cc3)c3ccccc32)CC1(C)C (stereo in doubt; 39) | 12 | 8.52 | 7.54 | ED50 (Rattus norvegicus [1]; [6]): > 70 µmol/kg; pIC50 [5]: 8.29 |
| CC1(C)CN(C2CC(c3ccsc3)c3ccc(Cl)cc32)CCN1 (stereo in doubt; (+)-54) |  | 6.36 | 5.17 | pIC50 (Rattus norvegicus [2]): 7.14; pIC50 (Rattus norvegicus [3]): 5.70; pIC50 [5]: 5.96; pIC50 (Rattus norvegicus [4]): 7.57 |
| OCCN1CCN(C2CC(c3ccc(F)cc3)c3ccc(C(F)(F)F)cc32)CC1 (stereo not given) |  | 7.64 | 8.00 |  |
| CN1CCN(C2CC(c3ccc(F)cc3)c3ccc(Br)cc32)CC1(C)C (stereo not given) | 1.5 |  |  | ED50 (Rattus norvegicus [1]; [6]): 9.4 µmol/kg |
| CC1CN(C2CC(c3ccc(F)cc3)c3ccc(Cl)cc32)C(C)CN1C (stereo not given) | > 66 | 7.72 | 7.39 | ED50 (Rattus norvegicus [1]; [6]): > 33 µmol/kg |
